Assays:
[1] = biological target: T1, Protein kinase C alpha type (Homo sapiens, UniProt P17252); test: Binding affinity for protein kinase C alpha
[2] = biological target: T1, Protein kinase C alpha type; test: Displacement of [3H]PDBu from PKC alpha at 100 uM; range 0 to 20
Method in brief: (§1)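 Competitive [3H]PDBu binding to recombinant human PKCα (Sf9-expressed), 4.3-4.8 nM, in 50 mM Tris-HCl pH 7.5 containing 4 mM CaCl2, 100 µg/mL sonicated phosphatidylserine, 4 mg/mL BSA and 10 nM [3H]PDBu. Incubation 2 h at 0 °C, then filtration on PEI-treated glass-fiber filters and scintillation counting. 10 µM TPA defined background/nonspecific binding. Ki derived using [3H]PDBu Kd 0.19 nM (Scatchard).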

[3] = biological target: T1, Protein kinase C alpha type; test: Displacement of [3H]PDBu from PKC alpha at 100 uM; range 60 to 80; method in brief: as §1
[4] = biological target: T1, Protein kinase C alpha type; test: Displacement of [3H]PDBu from PKC alpha at 100 uM.; method in brief: as §1
[5] = biological target: T1, Protein kinase C alpha type; test: Displacement of [3H]PDBu from PKC alpha at 100 uM; range 40 to 60; method in brief: as §1
[6] = biological target: T1, Protein kinase C alpha type; test: Displacement of [3H]PDBu from PKC alpha at 100 uM; range 20 to 40; method in brief: as §1

Compound	Ki [1] [nM]	further results
CC(=O)OC[C@@]1(CO)OC(=O)c2c(OCc3ccccc3)cccc21	540	inhibition [2]: 9%
CCCCCCCCCCCCOc1cccc2c1C(=O)O[C@]2(CO)COC(C)=O	540	inhibition [3]: 75%
CCCCCCCCCCCCOc1cccc2c1C(=O)O[C@@]2(CO)COC(=O)C(C)(C)C	122	
C=CCOC(=O)Oc1cccc2c1C(=O)O[C@]2(CO)COC(C)=O	122	inhibition [4]: 0%
CCCCCCCCCCOc1cccc2c1C(=O)O[C@]2(CO)COC(C)=O	122	inhibition [5]: 59%
CCCCCCCCCCOc1cccc2c1C(=O)O[C@@]2(CO)COC(C)=O	122	inhibition [6]: 21%
CCCCCCCCCCCCOc1cccc2c1C(=O)O[C@@]2(CO)COC(C)=O	540	inhibition [6]: 35%
